The record followed here is ChEMBL document CHEMBL1759857, “Synthesis and evaluation of isatin analogs as caspase-3 inhibitors: introduction of a hydrophilic group increases potency in a whole cell assay” (Bioorg Med Chem Lett, 2011).

SMILES strings stand for the structures.

The target of one test is T1, Caspase-1 (Homo sapiens, UniProt P29466).
T1 sequence (P29466 whole entry): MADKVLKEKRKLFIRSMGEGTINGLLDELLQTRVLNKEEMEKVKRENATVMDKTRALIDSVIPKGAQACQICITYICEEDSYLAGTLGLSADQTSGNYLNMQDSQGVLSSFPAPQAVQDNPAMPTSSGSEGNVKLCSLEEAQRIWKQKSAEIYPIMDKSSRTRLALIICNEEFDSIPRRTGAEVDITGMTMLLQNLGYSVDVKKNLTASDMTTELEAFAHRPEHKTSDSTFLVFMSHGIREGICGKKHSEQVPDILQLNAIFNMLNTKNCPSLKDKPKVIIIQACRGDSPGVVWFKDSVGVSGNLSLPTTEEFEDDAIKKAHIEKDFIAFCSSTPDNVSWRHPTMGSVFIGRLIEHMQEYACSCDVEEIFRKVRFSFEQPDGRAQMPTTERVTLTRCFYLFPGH
In words: Inhibition of caspase 1 by fluorometric assay. The procedure, abridged: (§1)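 Recombinant caspases were tested in a standard fluorometric enzyme assay. IC50 is reported as mean ± SD of at least three independent assays.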

Test [1] addresses T2, Caspase-3 (Homo sapiens, UniProt P42574).
T2 sequence (P42574 whole entry): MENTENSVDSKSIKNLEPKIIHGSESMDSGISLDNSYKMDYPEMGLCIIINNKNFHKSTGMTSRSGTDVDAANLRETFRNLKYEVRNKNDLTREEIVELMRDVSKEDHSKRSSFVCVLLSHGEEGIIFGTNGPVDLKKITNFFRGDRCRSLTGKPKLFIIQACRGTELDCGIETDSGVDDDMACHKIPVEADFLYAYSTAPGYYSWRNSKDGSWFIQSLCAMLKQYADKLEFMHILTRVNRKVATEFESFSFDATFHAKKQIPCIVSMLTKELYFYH
Kind of test: Inhibition of staurosporine induced activation of caspase 3 activation in human Hela cells assessed as hydrolysis of Z-DEVD-R110 substrate by microplate fluorescence assay. Type of test: cell-based. The procedure, abridged: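 HeLa cells were seeded at 1-2×10^4 per well and left to adhere overnight at 37°C in 5% CO2. […] A homogeneous caspase-3/7 kit with cell-permeable Z-DEVD-R110 was then used, reading fluorescence at ex 485/em 535 nm. EC50 was taken from dose-response curves, as mean ± SD of ≥3 independent experiments.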

Another test addresses T3, Caspase-6 (Homo sapiens, UniProt P55212).
T3 sequence (P55212 whole entry): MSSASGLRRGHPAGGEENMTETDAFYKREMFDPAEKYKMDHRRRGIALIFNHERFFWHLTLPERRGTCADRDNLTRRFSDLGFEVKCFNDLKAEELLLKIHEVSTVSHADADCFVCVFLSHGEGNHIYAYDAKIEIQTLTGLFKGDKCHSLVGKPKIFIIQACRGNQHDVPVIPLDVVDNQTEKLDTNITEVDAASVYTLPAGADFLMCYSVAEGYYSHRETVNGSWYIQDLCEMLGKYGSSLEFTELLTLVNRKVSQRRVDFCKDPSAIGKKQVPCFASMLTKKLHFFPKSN
In words: Inhibition of caspase 6 by fluorometric assay. The procedure, abridged:
as §1

The target of the next test is Caspase-8 (Homo sapiens, UniProt Q14790). In words: Inhibition of caspase 8 by fluorometric assay. In a few lines: as §1
Test [2] deals with T2, Caspase-3. Kind of test: Inhibition of human caspase 3 by fluorometric assay. In a few lines: as §1
Another test concerns the target T4, Caspase-7 (Homo sapiens, UniProt P55210).
T4 sequence (P55210 whole entry): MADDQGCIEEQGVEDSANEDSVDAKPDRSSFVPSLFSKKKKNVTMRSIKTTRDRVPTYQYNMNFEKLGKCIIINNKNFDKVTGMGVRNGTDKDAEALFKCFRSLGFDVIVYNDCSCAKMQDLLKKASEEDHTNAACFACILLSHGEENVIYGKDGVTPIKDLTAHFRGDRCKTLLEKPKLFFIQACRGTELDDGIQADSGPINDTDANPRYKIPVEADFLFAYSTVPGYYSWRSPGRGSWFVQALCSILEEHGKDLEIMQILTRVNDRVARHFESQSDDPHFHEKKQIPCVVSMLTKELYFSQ
Kind of test: Inhibition of caspase 7 by fluorometric assay.

Caspase-8, sequence (Q14790 217-374 limits assumed): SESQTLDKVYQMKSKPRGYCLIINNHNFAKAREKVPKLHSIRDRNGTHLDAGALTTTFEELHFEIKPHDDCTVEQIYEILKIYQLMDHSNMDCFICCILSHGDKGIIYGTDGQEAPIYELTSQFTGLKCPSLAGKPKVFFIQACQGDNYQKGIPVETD
Caspase-8, sequence (Q14790 385-479 limits assumed): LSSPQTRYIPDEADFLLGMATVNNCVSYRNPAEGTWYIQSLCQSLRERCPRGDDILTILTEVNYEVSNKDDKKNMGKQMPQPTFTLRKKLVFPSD

Turning to `O=C1C(=O)N(Cc2ccc(OCCF)cc2)c2ccc(S(=O)(=O)N3CC[C@H]3COc3ccccc3)cc21`, the IC50 at Caspase-1 is above 20000 nM; against Caspase-6 it was 4930 nM; against Caspase-8, above 25000 nM; on Caspase-3 [2], 8.6 nM; against Caspase-7, 26.1 nM. Moreover, the EC50 at Caspase-3 [1] came to 2000 nM.
Consider `O=C1C(=O)N(Cc2ccc(OCCOCCF)cc2)c2ccc(S(=O)(=O)N3CC[C@H]3COc3ccccc3)cc21`, for which the IC50 is above 50000 nM against Caspase-1; above 10000 nM against Caspase-6; above 50000 nM against Caspase-8; 27.9 nM against Caspase-3 [2]; 28.9 nM on Caspase-7. In addition, the EC50 on Caspase-3 [1] is 2150 nM.
For `O=C1C(=O)N(Cc2ccc(OCCOCCOCCF)cc2)c2ccc(S(=O)(=O)N3CC[C@H]3COc3ccccc3)cc21`, the IC50 on Caspase-1 is above 25000 nM; against Caspase-6, 2990 nM; against Caspase-8, above 50000 nM; at Caspase-3 [2], 26.9 nM; on Caspase-7, 19.2 nM.
Consider `O=C1C(=O)N(Cc2ccc(OCCF)cc2)c2ccc(S(=O)(=O)N3CC[C@H]3COc3cccnc3)cc21`, for which the IC50 on Caspase-1 was above 10000 nM; against Caspase-6, 8700 nM; against Caspase-8, above 50000 nM; against Caspase-3 [2], 3.6 nM; against Caspase-7, 17.6 nM. For the same compound, the concentration for a half-maximal effect (EC50) on Caspase-3 [1] stood at 380 nM.
In the case of `COc1ccc(CN2C(=O)C(=O)c3cc(S(=O)(=O)N4CC[C@H]4COc4cccnc4)ccc32)cc1`, the IC50 was above 15000 nM against Caspase-1; 9200 nM against Caspase-6; above 50000 nM against Caspase-8; 3.3 nM against Caspase-3 [2]; 10.2 nM against Caspase-7. At Caspase-3 [1], the EC50 stood at 450 nM.
With `O=C1C(=O)N(Cc2ccc(OCCOCCF)cc2)c2ccc(S(=O)(=O)N3CCC[C@H]3COc3ccccc3)cc21`, the IC50 at Caspase-1 was above 25000 nM; against Caspase-6, above 10000 nM; at Caspase-8, above 50000 nM; on Caspase-3 [2], 10.9 nM; on Caspase-7, 11.9 nM. On Caspase-3 [1], the EC50 came to 1690 nM.
Consider `O=C1C(=O)N(Cc2ccc(OCCOCCOCCF)cc2)c2ccc(S(=O)(=O)N3CCC[C@H]3COc3ccccc3)cc21`, for which the IC50 is above 50000 nM on Caspase-1; 7670 nM on Caspase-6; above 50000 nM at Caspase-8; 13.7 nM at Caspase-3 [2]; 17.6 nM against Caspase-7. Besides, at Caspase-3 [1], the EC50 came out at 1300 nM.
Turning to `O=C1C(=O)N(Cc2ccc(OCCF)cc2)c2ccc(S(=O)(=O)N3CCC[C@H]3COc3cccnc3)cc21`, the 50% inhibitory concentration (IC50) was above 20000 nM against Caspase-1; 6900 nM at Caspase-6; above 50000 nM at Caspase-8; 3.1 nM on Caspase-3 [2]; 11.3 nM at Caspase-7. Also, the EC50 on Caspase-3 [1] came out at 390 nM.
Turning to `N#CC(C#N)=C1C(=O)N(Cc2ccc(OCCF)cc2)c2ccc(S(=O)(=O)N3CC[C@H]3COc3ccccc3)cc21`, the IC50 on Caspase-1 is 4780 nM; on Caspase-6 it was 747 nM; against Caspase-8, above 25000 nM; against Caspase-3 [2] it was 22.4 nM; against Caspase-7, 292 nM.
For `N#CC(C#N)=C1C(=O)N(Cc2ccc(OCCOCCF)cc2)c2ccc(S(=O)(=O)N3CC[C@H]3COc3ccccc3)cc21`, in that order: 5730 nM, 1010 nM, above 50000 nM, 24.4 nM and 68.3 nM.
The like results for `N#CC(C#N)=C1C(=O)N(Cc2ccc(OCCF)cc2)c2ccc(S(=O)(=O)N3CC[C@H]3COc3cccnc3)cc21` were, in that order, 2900 nM, 509 nM, above 50000 nM, 7.1 nM and 45 nM.
The like results for `COc1ccc(CN2C(=O)C(=C(C#N)C#N)c3cc(S(=O)(=O)N4CC[C@H]4COc4cccnc4)ccc32)cc1` were, in that order, above 36000 nM, 450 nM, above 50000 nM, 6 nM and 50 nM.
With `N#CC(C#N)=C1C(=O)N(Cc2ccc(OCCF)cc2)c2ccc(S(=O)(=O)N3CCC[C@H]3COc3ccccc3)cc21`, the IC50 was above 10000 nM against Caspase-1; 927 nM on Caspase-6; above 50000 nM against Caspase-8; 18.3 nM on Caspase-3 [2]; 96.3 nM against Caspase-7.
For `N#CC(C#N)=C1C(=O)N(Cc2ccc(OCCOCCF)cc2)c2ccc(S(=O)(=O)N3CCC[C@H]3COc3ccccc3)cc21`, in that order: above 10000 nM, 1160 nM, above 50000 nM, 23.3 nM and 70 nM.
For `N#CC(C#N)=C1C(=O)N(Cc2ccc(OCCF)cc2)c2ccc(S(=O)(=O)N3CCC[C@H]3COc3cccnc3)cc21`, in that order: 3500 nM, 770 nM, above 50000 nM, 7.5 nM and 26.5 nM.
Consider `O=C1C(=O)N(Cc2cn(CCF)nn2)c2ccc(S(=O)(=O)N3CC[C@H]3COc3ccccc3)cc21`, for which the IC50 was above 20000 nM against Caspase-1; 6950 nM at Caspase-6; above 50000 nM at Caspase-8; 11 nM against Caspase-3 [2]; 18 nM at Caspase-7. On Caspase-3 [1], the EC50 was 800 nM.
Consider `O=C1C(=O)N(Cc2cn(CCF)nn2)c2ccc(S(=O)(=O)N3CC[C@H]3COc3cccnc3)cc21`, for which the IC50 against Caspase-1 is above 20000 nM; on Caspase-6 it was 7750 nM; on Caspase-8, above 50000 nM; against Caspase-3 [2], 5.6 nM; at Caspase-7, 6.1 nM. Besides, at Caspase-3 [1], the EC50 was determined as 420 nM.
As for `O=C1C(=O)N(Cc2cn(CCF)nn2)c2ccc(S(=O)(=O)N3CCC[C@H]3COc3cccnc3)cc21`, the IC50 against Caspase-1 is above 20000 nM; against Caspase-6, 13400 nM; against Caspase-8 it was above 50000 nM; against Caspase-3 [2] it was 4.5 nM. The EC50 on Caspase-3 [1] was 350 nM.
Turning to `O=C1Nc2ccc(S(=O)(=O)N3CCC[C@H]3COc3cccnc3)cc2C1=O`, at Caspase-3 [1], the EC50 turned out to be 1830 nM.
Take `O=C1C(=O)N(Cc2ccccc2)c2ccc(S(=O)(=O)N3CCC[C@H]3COc3cccnc3)cc21`: the EC50 on Caspase-3 [1] came out at 650 nM.
`O=C1Nc2ccc(S(=O)(=O)N3CC[C@H]3COc3ccccc3)cc2C1=O`: the EC50 on Caspase-3 [1] is 9570 nM.
Same read-out and setting: as for `O=C1C(=O)N(Cc2ccccc2)c2ccc(S(=O)(=O)N3CC[C@H]3COc3ccccc3)cc21`, the figure is 2800 nM.
Same read-out and setting: as for `COc1ccc(CN2C(=O)C(=O)c3cc(S(=O)(=O)N4CC[C@H]4COc4ccccc4)ccc32)cc1`, the figure is 3070 nM; as for `O=C1C(=O)N(Cc2ccc(OCCF)cc2)c2ccc(S(=O)(=O)N3CCC[C@H]3COc3ccccc3)cc21`, 4500 nM; as for `CN1C(=O)C(=O)c2cc(S(=O)(=O)N3CCC[C@H]3COc3ccccc3)ccc21`, 7670 nM.
Still for that read-out and setting: as for `CN1C(=O)C(=O)c2cc(S(=O)(=O)N3CC[C@H]3COc3ccccc3)ccc21`, the figure is 3250 nM.
For the compound `CN1C(=O)C(=O)c2cc(S(=O)(=O)N3CCC[C@H]3COc3cccnc3)ccc21`, the EC50 at Caspase-3 [1] turned out to be 1800 nM.
`COc1ccc(CN2C(=O)C(=O)c3cc(S(=O)(=O)N4CCC[C@H]4COc4cccnc4)ccc32)cc1`: the EC50 on Caspase-3 [1] is 450 nM.
Same read-out and setting: then `O=C1C(=O)N(Cc2ccccc2)c2ccc(S(=O)(=O)N3CCC[C@H]3COc3ccccc3)cc21`, with 3670 nM.
Turning to `O=C1C(=O)N(Cc2cn(CCF)nn2)c2ccc(S(=O)(=O)N3CCC[C@H]3COc3ccccc3)cc21`, the IC50 against Caspase-1 was above 20000 nM; at Caspase-6 it was 9970 nM; against Caspase-8, above 50000 nM; at Caspase-3 [2], 12.2 nM; against Caspase-7, 12.4 nM. Moreover, the EC50 at Caspase-3 [1] turned out to be 930 nM.
Consider `O=C1Nc2ccc(S(=O)(=O)N3CCC[C@H]3COc3ccccc3)cc2C1=O`, for which the EC50 at Caspase-3 [1] stood at 11500 nM.

As usually defined, the IC50 is the concentration that gives 50% inhibition. Broadly, the EC50 is the midpoint of the concentration-response curve.
